Here are results for 11 molecules from ChEMBL document CHEMBL5260794, “Synthesis and biological evaluation of a new class of benzothiazines as neuroprotective agents” (Eur J Med Chem, 2017).

The source made the active and inactive calls. The rule behind the calls is not given here. Some results are limits rather than exact numbers.

The species named for assay [1] is Rattus norvegicus. In words: Neuroprotective activity against oxygen glucose deprivation/reperfusion-induced Wistar rat cortical brain assessed as concentration required to reduce glutamate release by measuring efficacy window. Format: functional. Put shortly:
(§1)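 Male Wistar rat cortical slices (400 μm) in oxygenated ACSF, pH 7.4, 1 h at room temperature, then 30 min at 37 °C. OGD for 30 min in glucose-free ACSF with 11 mM sucrose under 95% N₂/5% CO₂. Compound added in the reoxygenation buffer. Glutamate and LDH release measured. Mean ± SEM of at least four experiments, ANOVA with Dunnett test.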

For assay [2], the species on record is Rattus norvegicus. Description: Neuroprotective activity against oxygen glucose deprivation/reperfusion-induced Wistar rat cortical brain assessed as reduction in glutamate release relative to control. The assay is classed as functional. Further details: concentration or dose not given beside the values. In a few lines: as §1
The species entered for assay [3] is Rattus norvegicus. Description: Neuroprotective activity against oxygen glucose deprivation/reperfusion-induced Wistar rat cortical brain assessed as reduction in glutamate release by measuring minimal effective concentration. Format: functional. Put shortly:
as §1

The species entered for assay [4] is Rattus norvegicus. Description: Neuroprotective activity against oxygen glucose deprivation/reperfusion-induced Wistar rat cortical brain assessed as reduction in LDH release relative to control. Format: functional. Further details: concentration or dose not given beside the values. Put shortly:
as §1
In general terms: LDH leaks from cells whose membrane has failed.

The species entered for assay [5] is Rattus norvegicus. Description: Neuroprotective activity against oxygen glucose deprivation/reperfusion-induced Wistar rat cortical brain assessed as concentration required to reduce LDH release by measuring efficacy window. Format: functional. In a few lines: as §1
Assay [6] is filed under the species Rattus norvegicus. In words: Neuroprotective activity against oxygen glucose deprivation/reperfusion-induced Wistar rat cortical brain assessed as reduction in LDH release by measuring minimal effective concentration. The assay is classed as functional. Put shortly:
as §1

The test system of assay [7] is SH-SY5Y. In words: Neuroprotective activity against 6-OHDA-induced toxicity in human SH-SY5Y cells assessed as reduction in condensed and fragmented nuclei at 10 uM pretreated for 1 hr followed by 6-OHDA challenge measured after 2 hrs by DAPI staining based assay relative to control. Particulars: time 3.0 hrs.
Assay [8] has as its system SH-SY5Y. In words: Neuroprotective activity against glutamate-induced toxicity in human SH-SY5Y cells assessed as reduction in cell rounding at 0.01 uM pretreated for 1 hr followed by glutamate challenge measured after 24 hrs by phase-contrast light microscopic analysis. The assay is classed as functional, cell-based. Particulars: time 25.0 hrs. In a few lines: (§2)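 SH-SY5Y cells pretreated with compound 1 h, then glutamate 50 mM for 24 h. Morphology examined and photographed by phase-contrast microscopy. Scored on USP 28 grade scale 0-4, with grades based on cell rounding, loss of intracytoplasmic granules, lysis and empty areas between cells. Control wells received medium only.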

Assay [9] has as its system SH-SY5Y. In words: Neuroprotective activity against glutamate-induced toxicity in human SH-SY5Y cells assessed as reduction in condensed and fragmented nuclei at 0.01 uM pretreated for 1 hr followed by glutamate challenge measured after 24 hrs by DAPI staining based assay (reference value: 16.9 +/- 1.5%). The assay is classed as functional, cell-based. Particulars: time 25.0 hrs.

For assay [10], the system named is SH-SY5Y. In words: Neuroprotective activity against glutamate-induced toxicity in human SH-SY5Y cells assessed as reduction in ROS production measured after 24 hrs by DCFH-DA staining based assay. Format: functional, cell-based. Particulars: dose 0.1-10 µM. Put shortly: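 Human SH-SY5Y neuroblastoma cells were preloaded with DCFH-DA (5 μM, 30 min) and washed in PBS. They were then pretreated for 1 h with compound (0.1-10 μM; DMSO stock diluted in PBS, final DMSO <0.01%) and challenged with glutamate (50 mM). Fluorescence (ex 485/em 535 nm) was read at 24 h and expressed as % inhibition of glutamate-induced ROS. Data are mean ± SEM of 4 experiments run in triplicate or quadruplicate.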

Assay [11] deals with SH-SY5Y. Description: Neuroprotective activity against glutamate-induced toxicity in human SH-SY5Y cells assessed as cell viability at 0.01 uM pretreated for 1 hr followed by glutamate challenge measured after 24 hrs by MTT assay. The assay is classed as functional. To be noted: time 25 hrs, read-out: Activity.
Assay [12] deals with SH-SY5Y. In words: Neuroprotective activity against glutamate-induced toxicity in human SH-SY5Y cells assessed as reduction in sub G0/G1 phase cells at 0.01 uM pretreated for 1 hr followed by glutamate challenge measured after 24 hrs by propidium staining based flow cytometry. Format: functional, cell-based. To be noted: time 25.0 hrs. Put shortly: (§3)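 Cells seeded 2.5 x 10⁵ cells/mL, pretreated with compound 1 h, then glutamate 50 mM for 24 h. Cells fixed in 70% ethanol (30 min, 4 °C), kept at -20 °C for at least 24 h, stained with propidium iodide and run on flow cytometer (563-607 nm band-pass). At least 1x10⁴ cells acquired per sample; sub-G0/G1 peak taken as apoptotic. Mean ± SEM, 4 independent experiments.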

Assay [13] concerns SH-SY5Y. Description: Neuroprotective activity against glutamate-induced toxicity in human SH-SY5Y cells assessed as reduction in G0/G1 phase cells at 0.01 uM pretreated for 1 hr followed by glutamate challenge measured after 24 hrs by propidium staining based flow cytometry. Particulars: time 25.0 hrs. The assay is classed as functional, cell-based. Put shortly:
as §3

Assay [14] relates to SH-SY5Y. Description: Neuroprotective activity against glutamate-induced toxicity in human SH-SY5Y cells assessed as reduction in ROS production at 0.01 uM by DCFH-DA staining based assay. Format: functional, cell-based. Particulars: time 24.0 hrs, TDE = time-dependent effect. Put shortly: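 Before treatment, SH-SY5Y cells loaded with DCFH-DA (5 μM, 30 min) and washed in PBS. Then 1 h compound pretreatment followed by glutamate 50 mM. Fluorescence read at 1 h or 24 h (ex 485, em 535 nm). Result expressed as % inhibition of glutamate-induced intracellular ROS. Mean ± SEM, 4 independent experiments in triplicate or quadruplicate.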

In assay [15] the test system is SH-SY5Y. In words: Neuroprotective activity against 6-OHDA-induced toxicity in human SH-SY5Y cells assessed as increase in cell viability at 0.01 uM pretreated for 1 hr followed by 6-OHDA challenge measured after 2 hrs by MTT assay. Format: functional, cell-based. To be noted: time 3.0 hrs. Put shortly:
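SH-SY5Y cells (RPMI 1640, 10% FBS, 37 °C, 5% CO2, used in exponential growth) seeded 8 x 10⁴ cells/mL, attached 24 h, pre-incubated with compound 1 h, then 6-OHDA 55 μM for 2 h (6-OHDA freshly dissolved in nitrogen-gassed 5 μM ascorbic acid). Controls received medium with 5 μM ascorbic acid. Viability by MTT. Mean ± SEM of 4 independent experiments, each in triplicate or quadruplicate.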
For orientation: Tetrazolium dyes change colour on reduction, which living cells bring about.

Assay [16] concerns SH-SY5Y. Description: Neuroprotective activity against glutamate-induced toxicity in human SH-SY5Y cells assessed as reduction in cell detachment at 0.01 uM pretreated for 1 hr followed by glutamate challenge measured after 24 hrs by phase-contrast light microscopic analysis. Particulars: time 25.0 hrs. The assay is classed as functional, cell-based. In a few lines:
as §2

In assay [17] the test system is SH-SY5Y. Description: Neuroprotective activity against glutamate-induced toxicity in human SH-SY5Y cells assessed as increase in S phase cells at 0.01 uM pretreated for 1 hr followed by glutamate challenge measured after 24 hrs by propidium staining based flow cytometry. Format: functional, cell-based. To be noted: time 25.0 hrs. In a few lines:
as §3
For orientation: A flow cytometer gives signals particle by particle.

In assay [18] the test system is SH-SY5Y. Description: Neuroprotective activity against glutamate-induced toxicity in human SH-SY5Y cells assessed as reduction in cell shrinkage at 0.01 uM pretreated for 1 hr followed by glutamate challenge measured after 24 hrs by phase-contrast light microscopic analysis. The assay is classed as functional, cell-based. To be noted: time 25.0 hrs. In a few lines:
as §2

Assay [19] has as its system SH-SY5Y. In words: Neuroprotective activity against glutamate-induced toxicity in human SH-SY5Y cells assessed as reduction in grade 2 to 3 toxicity at 0.01 uM pretreated for 1 hr followed by glutamate challenge measured after 24 hrs by phase-contrast light microscopic analysis. The assay is classed as functional, cell-based. To be noted: time 25.0 hrs. In a few lines: as §2

In assay [20] the test system is SH-SY5Y. Description: Neuroprotective activity against 6-OHDA-induced toxicity in human SH-SY5Y cells assessed as condensed and fragmented nuclei at 0.01 uM pretreated for 1 hr followed by 6-OHDA challenge measured after 2 hrs by DAPI staining based assay relative to control. Format: functional. Particulars: time 3 hrs.

Turning to `C/C(=N\C1=Nc2ccccc2SC1)N(C)C`, the Efficacy result in assay [1] and in assay [5] was “inactive” each time. In addition, the outcome in assay [2] and in assay [4] was inactive. The MEC entry in assay [3] and in assay [6] was “inactive” throughout.

`CCCNC(=S)NC1=Nc2ccccc2CS1`: in assay [1], the Efficacy turned out to be 0.001 µM. The Activity in [2] is 45.7%. The MEC in assay [3] is 0.001 µM. Also, in [4], the result was inactive. Moreover, the Efficacy result in [5] was “inactive”. For the same molecule, in assay [6], the MEC entry is “inactive”.

As to `CCCN(CCC)/C(C)=N/C1=Nc2ccccc2SC1`, the Efficacy entry in assay [1] is “inactive”. Moreover, the outcome in assay [2] was inactive. Further, the MEC entry in assay [3] was “inactive”. The Activity in assay [4] was 53.5%. Moreover, the Efficacy in assay [5] was 10 µM. Moreover, the MEC in assay [6] turned out to be 10 µM.

In the case of `CN/C(C)=N/C1=Nc2ccccc2CS1`, the Efficacy in assay [1] stood at 5 µM; in [5], 1 µM. Moreover, the Activity in assay [2] came out at 43.6%; in [4], 40.1%. The MEC in assay [3] was determined as 5 µM; in assay [6] it was 0.1 µM. For the same molecule, in [7], the result was Active.

For the molecule `NC1=Nc2ccc(OC(F)(F)F)cc2CS1`, the Efficacy in assay [1] turned out to be 0.001 µM. In [2], the Activity is 69.1%. The MEC in assay [3] amounted to 0.001 µM. Also, the result in assay [4] was inactive. Moreover, in assay [5], the Efficacy entry was “inactive”. For the same molecule, the MEC entry in assay [6] was “inactive”.

For the molecule `CN/C(C)=N/C1=Nc2ccccc2SC1`, the Efficacy in [1] is 0.1 µM; in assay [5], 100 µM. Also, the values for the Activity in [2] and in [4] were 25.5% and 33.2%, respectively. Moreover, the figures for the MEC in assay [3] and in [6] were 0.1 µM and 100 µM, respectively.

With `C/C(=N\C1=Nc2ccccc2CS1)N(C)C`, the Efficacy in assay [1] and in [5] was 0.01 µM each time. Moreover, the results for the Activity in assay [2] and in [4] were 72.7% and 78.4%, respectively. Further, the MEC in [3] and in assay [6] was 0.01 µM each time.

In the case of `CCCN(CCC)/C(C)=N/C1=Nc2ccc(OC(F)(F)F)cc2CS1`, the figures for the Efficacy in assay [1] and in assay [5] were 0.01 µM and 0.1 µM, respectively. The Activity in assay [2] was 17.8%; in assay [4], 31%. The MEC in [3] amounted to 0.01 µM; in assay [6], 0.1 µM.

Regarding `Nc1nc2ccc(OC(F)(F)F)cc2s1` [RILUZOLE], the result in assay [8], in assay [9], in assay [12], in assay [13], in [15] and in [16] was Active. The result in assay [17], in [18] and in assay [19] was Active. Further, the results for the Activity result in assay [10], in [14] and in [20] were “Dose-Dependent Effect”, “Tde” and more than 20%, respectively. In assay [11], the viability at 0.01 µM amounted to 65%.

Take `CCN(CC)/C(C)=N/C1=Nc2ccc(OC(F)(F)F)cc2CS1`: the Efficacy entry in assay [1] and in assay [5] was “inactive” in each case. The result in [2] and in [4] was inactive. In addition, the MEC result in assay [3] and in assay [6] was “inactive” in each case.

`CCN(CC)/C(C)=N/C1=Nc2ccccc2SC1`: the Efficacy result in assay [1] and in [5] was “inactive” throughout. The result in [2] and in assay [4] was inactive. For the same molecule, the MEC result in assay [3] and in assay [6] was “inactive” each time.
